In ChEMBL document CHEMBL1122777, “Effect of tellurium position on the myocardial uptake of radioiodinated 18-iodotellura-17-octadecenoic acid analogues” (1984):

Tests used:
[1] = Ratio of heart to kidneys uptake after 120 min was determined in female Fischer rats after [125I]-labeled compound complexed with bovine serum albumin was injected intravenously; format: functional, Heart/Kidney
Outline: (§1)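 Female Fischer 344 rats (food and water ad libitum) given the 125I-labelled fatty acid in 6% bovine albumin with 10% final ethanol, filtered, 0.5 mL into a lateral tail vein under ether anaesthesia. Four rats per time point. Tissue activity expressed as % injected dose/g against assayed injectate standards. Mean heart/tissue ratios were calculated from mean %ID/g values.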

[2] = Ratio of heart to lungs uptake after 240 min was determined in female Fischer rats after [125I]-labeled compound complexed with bovine serum albumin was injected intravenously; format: functional; outline: as §1
[3] = Ratio of heart to kidneys uptake after 30 min was determined in female Fischer rats after [125I]-labeled compound complexed with bovine serum albumin was injected intravenously; format: functional, Heart/Kidney; outline: as §1
[4] = Ratio of heart to kidneys uptake after 240 min was determined in female Fischer rats after [125I]-labeled compound complexed with bovine serum albumin was injected intravenously; format: functional, Heart/Kidney; outline: as §1
[5] = Ratio of heart to blood uptake after 60 min was determined in female Fischer rats after [125I]-labeled compound complexed with bovine serum albumin was injected intravenously; format: functional; outline: as §1
[6] = test system: Rattus norvegicus; assay: Heart uptake after 30 min was determined in female Fischer rats after [125I]-labeled compound complexed with bovine serum albumin was injected intravenously; format: functional
Outline: (§2)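 Female Fischer 344 rats (fed ad libitum) under ether anaesthesia received the ¹²⁵I fatty acid in a lateral tail vein. Dose was ~3.8–4.8 μCi per rat (sp act ~125–240 mCi/mmol), given in 0.5 mL 6% bovine albumin (final ethanol 10%) after filtration. Four rats per time point were used. Tissue radioactivity is % injected dose/g, mean with range, calculated against standards of the injected solution.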

[7] = Ratio of heart to kidneys uptake after 5 min was determined in female Fischer rats after [125I]-labeled compound complexed with bovine serum albumin was injected intravenously; format: functional, Heart/Kidney; outline: as §1
[8] = Ratio of heart to blood uptake after 120 min was determined in female Fischer rats after [125I]-labeled compound complexed with bovine serum albumin was injected intravenously; format: functional; outline: as §1
[9] = test system: Rattus norvegicus; assay: Heart uptake after 120 min was determined in female Fischer rats after [125I]-labeled compound complexed with bovine serum albumin was injected intravenously; format: functional; outline: as §2
[10] = Ratio of heart to liver uptake after 30 min was determined in female Fischer rats after [125I]-labeled compound complexed with bovine serum albumin was injected intravenously; format: functional; outline: as §1
[11] = Ratio of heart to blood uptake after 30 min was determined in female Fischer rats after [125I]-labeled compound complexed with bovine serum albumin was injected intravenously; format: functional; outline: as §1
[12] = test system: Rattus norvegicus; assay: Heart uptake after 60 min was determined in female Fischer rats after [125I]-labeled compound complexed with bovine serum albumin was injected intravenously; format: functional; outline: as §2
[13] = Ratio of heart to liver uptake after 60 min was determined in female Fischer rats after [125I]-labeled compound complexed with bovine serum albumin was injected intravenously; format: functional; outline: as §1
[14] = Ratio of heart to blood uptake after 5 min was determined in female Fischer rats after [125I]-labeled compound complexed with bovine serum albumin was injected intravenously; format: functional; outline: as §1
[15] = Ratio of heart to liver uptake after 5 min was determined in female Fischer rats after [125I]-labeled compound complexed with bovine serum albumin was injected intravenously; format: functional; outline: as §1
[16] = test system: Rattus norvegicus; assay: Heart uptake after 5 min was determined in female Fischer rats after [125I]-labeled compound complexed with bovine serum albumin was injected intravenously; format: functional; outline: as §2
[17] = Ratio of heart to liver uptake after 240 min was determined in female Fischer rats after [125I]-labeled compound complexed with bovine serum albumin was injected intravenously; format: functional; outline: as §1
[18] = Ratio of heart to lungs uptake after 60 min was determined in female Fischer rats after [125I]-labeled compound complexed with bovine serum albumin was injected intravenously; format: functional; outline: as §1
[19] = test system: Rattus norvegicus; assay: Heart uptake after 240 min was determined in female Fischer rats after [125I]-labeled compound complexed with bovine serum albumin was injected intravenously; format: functional; outline: as §2
[20] = Ratio of heart to kidneys uptake after 60 min was determined in female Fischer rats after [125I]-labeled compound complexed with bovine serum albumin was injected intravenously; format: functional, Heart/Kidney; outline: as §1
[21] = Ratio of heart to lungs uptake after 5 min was determined in female Fischer rats after [125I]-labeled compound complexed with bovine serum albumin was injected intravenously; format: functional; outline: as §1
[22] = Ratio of heart to lungs uptake after 30 min was determined in female Fischer rats after [125I]-labeled compound complexed with bovine serum albumin was injected intravenously; format: functional; outline: as §1
[23] = Ratio of heart to blood uptake after 240 min was determined in female Fischer rats after [125I]-labeled compound complexed with bovine serum albumin was injected intravenously; format: functional; outline: as §1
[24] = Ratio of heart to lungs uptake after 120 min was determined in female Fischer rats after [125I]-labeled compound complexed with bovine serum albumin was injected intravenously; format: functional; outline: as §1
[25] = Ratio of heart to liver uptake after 120 min was determined in female Fischer rats after [125I]-labeled compound complexed with bovine serum albumin was injected intravenously; format: functional; outline: as §1
[26] = test system: Rattus norvegicus; assay: Blood uptake after 4 hr was determined in female Fischer rats after [125I]-labeled compound complexed with bovine serum albumin was injected intravenously; format: functional; outline: as §2
[27] = test system: Rattus norvegicus; assay: Uptake in lungs after 5 min was determined in female Fischer rats after [125I]-labeled compound complexed with bovine serum albumin was injected intravenously; format: functional
Outline: (§3)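 Female Fischer 344 rats with free access to food and water. The 125I-labelled fatty acid (~3.8–4.8 μCi; sp act. ~125–240 mCi/mmol) was complexed with 6% bovine serum albumin (10% final ethanol), filtered, and 0.5 mL was injected via a lateral tail vein under ether anaesthesia. Four rats per time point. Values are mean % injected dose/g, calculated against injectate standards. Thyroid weight was taken as 7.5 mg/100 g body weight.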

[28] = test system: Rattus norvegicus; assay: Heart uptake after 1d was determined in female Fischer rats after [125I]-labeled compound complexed with bovine serum albumin was injected intravenously; format: functional; outline: as §2
[29] = test system: Rattus norvegicus; assay: Liver uptake after 5 min was determined in female Fischer rats after [125I]-labeled compound complexed with bovine serum albumin was injected intravenously; format: functional; outline: as §2
[30] = test system: Rattus norvegicus; assay: Thyroid uptake after 5 min was determined in female Fischer rats after [125I]-labeled compound complexed with bovine serum albumin was injected intravenously; format: functional; outline: as §3
[31] = test system: Rattus norvegicus; assay: Uptake in lungs after 60 min was determined in female Fischer rats after [125I]-labeled compound complexed with bovine serum albumin was injected intravenously; format: functional; outline: as §3
[32] = test system: Rattus norvegicus; assay: Blood uptake after 5 min was determined in female Fischer rats after [125I]-labeled compound complexed with bovine serum albumin was injected intravenously; format: functional; outline: as §2
[33] = test system: Rattus norvegicus; assay: Uptake in lungs after 30 min was determined in female Fischer rats after [125I]-labeled compound complexed with bovine serum albumin was injected intravenously; format: functional; outline: as §3
[34] = test system: Rattus norvegicus; assay: Liver uptake after 60 min was determined in female Fischer rats after [125I]-labeled compound complexed with bovine serum albumin was injected intravenously; format: functional; outline: as §2
[35] = test system: Rattus norvegicus; assay: Liver uptake after 30 min was determined in female Fischer rats after [125I]-labeled compound complexed with bovine serum albumin was injected intravenously; format: functional; outline: as §2
[36] = test system: Rattus norvegicus; assay: Uptake in lungs after 1 day was determined in female Fischer rats after [125I]-labeled compound complexed with bovine serum albumin was injected intravenously; format: functional; outline: as §3
[37] = test system: Rattus norvegicus; assay: Heart uptake after 4 hr was determined in female Fischer rats after [125I]-labeled compound complexed with bovine serum albumin was injected intravenously; format: functional; outline: as §2
[38] = test system: Rattus norvegicus; assay: Uptake in lungs after 4 hr was determined in female Fischer rats after [125I]-labeled compound complexed with bovine serum albumin was injected intravenously; format: functional; outline: as §3
[39] = test system: Rattus norvegicus; assay: Blood uptake after 30 min was determined in female Fischer rats after [125I]-labeled compound complexed with bovine serum albumin was injected intravenously; format: functional; outline: as §2
[40] = test system: Rattus norvegicus; assay: Blood uptake after 1d was determined in female Fischer rats after [125I]-labeled compound complexed with bovine serum albumin was injected intravenously; format: functional; outline: as §2
[41] = test system: Rattus norvegicus; assay: Blood uptake after 60 min was determined in female Fischer rats after [125I]-labeled compound complexed with bovine serum albumin was injected intravenously; format: functional; outline: as §2
[42] = test system: Rattus norvegicus; assay: Kidney uptake after 5 min was determined in female Fischer rats after [125I]-labeled compound complexed with bovine serum albumin was injected intravenously; format: functional; outline: as §2
[43] = test system: Rattus norvegicus; assay: Liver uptake after 4 hr was determined in female Fischer rats after [125I]-labeled compound complexed with bovine serum albumin was injected intravenously; format: functional; outline: as §2
[44] = test system: Rattus norvegicus; assay: Liver uptake after 1d was determined in female Fischer rats after [125I]-labeled compound complexed with bovine serum albumin was injected intravenously; format: functional; outline: as §2

SMILES: O=C(O)CCCCC[Te]CCCCCCCCC/C=C/I
- Ratio [1]: 3.3
- Ratio [2]: 2.8
- Ratio [3]: 3.1
- Ratio [4]: 3.1
- Ratio [5]: 13
- Injected dose/g [6]: 2.78%
- Ratio [7]: 3.3
- Ratio [8]: 12
- Injected dose/g [9]: 2.86%
- Ratio [10]: 0.49
- Ratio [11]: 13
- Injected dose/g [12]: 2.96%
- Ratio [13]: 0.55
- Ratio [14]: 13
- Ratio [15]: 0.56
- Injected dose/g [16]: 3.47%
- Ratio [17]: 0.54
- Ratio [18]: 2.9
- Injected dose/g [19]: 2.37%
- Ratio [20]: 3.1
- Ratio [21]: 2.7
- Ratio [22]: 2.9
- Ratio [23]: 8
- Ratio [24]: 2.9
- Ratio [25]: 0.59

SMILES: O=C(O)CCCCCCCCCCC[Te]CCC/C=C/I
- Ratio [1]: 1.1
- Ratio [2]: 1.1
- Ratio [3]: 1.5
- Ratio [4]: 1.9
- Ratio [5]: 2.6
- Injected dose/g [6]: 1.52%
- Ratio [7]: 1.5
- Ratio [8]: 1.5
- Injected dose/g [9]: 1.03%
- Ratio [10]: 0.29
- Ratio [11]: 2.5
- Injected dose/g [12]: 1.81%
- Ratio [13]: 0.41
- Ratio [14]: 8
- Ratio [15]: 0.17
- Injected dose/g [16]: 1.46%
- Ratio [17]: 0.39
- Ratio [18]: 1.6
- Injected dose/g [19]: 0.76%
- Ratio [20]: 1.6
- Ratio [21]: 1.6
- Ratio [22]: 1.7
- Ratio [23]: 1.2
- Ratio [24]: 1.3
- Ratio [25]: 0.42

SMILES: O=C(O)CCC[Te]CCCCCCCCCCC/C=C/I
- Injected dose/g [26]: 0.19%
- Ratio [1]: 4
- Injected dose/g [27]: 1.47%
- Injected dose/g [28]: 3.96%
- Ratio [2]: 3.9
- Injected dose/g [29]: 6.56%
- Ratio [3]: 4.6
- Injected dose/g [30]: 6.03%
- Injected dose/g [31]: 1.16%
- Injected dose/g [32]: 0.11%
- Ratio [4]: 4.3
- Injected dose/g [33]: 1.54%
- Ratio [5]: 23
- Injected dose/g [6]: 4.64%
- Ratio [7]: 3.9
- Ratio [8]: 20
- Ratio [10]: 0.84
- Ratio [11]: 30
- Injected dose/g [34]: 7.33%
- Injected dose/g [12]: 4.33%
- Ratio [13]: 0.59
- Ratio [14]: 37
- Ratio [15]: 0.6
- Injected dose/g [16]: 3.99%
- Ratio [17]: 0.75
- Ratio [18]: 3.7
- Injected dose/g [35]: 5.53%
- Ratio [20]: 3.7
- Injected dose/g [36]: 0.71%
- Injected dose/g [37]: 3.57%
- Injected dose/g [38]: 0.92%
- Ratio [21]: 2.7
- Ratio [22]: 3
- Injected dose/g [39]: 0.16%
- Injected dose/g [40]: 0.18%
- Injected dose/g [41]: 0.19%
- Ratio [23]: 18
- Ratio [24]: 3.6
- Injected dose/g [42]: 1.02%
- Ratio [25]: 0.74
- Injected dose/g [43]: 4.76%
- Injected dose/g [44]: 3.64%
